High-throughput results from PubChem BioAssay.
Shown are actives, neighbours in structure and some others; about 2.5% of the full set was active somewhere.
SENP1 inh: inhibitors of human SENP1 SUMO protease catalytic domain. Q9P0U3. recombinant SENP1 catalytic domain, CyPet-SUMO1-YPet FRET cleavage. inhibition, % at 10 µM. hit rate 0.21% among 360,000;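 active means inhibition at least 30% at 10 µM, raw YFP signal under a set limit, fluorescence ratio 0.5 to 1.5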;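 further: 0% = enzyme with DMSO and 100% = no enzyme wells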
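Compound: 10 µM single point, 0.5% DMSO; Test system: hSENP1 catalytic domain, recombinant; Timing: 50 min reaction at room temperature; Technique: FRET, CFP and YFP emission; Control set: no-enzyme wells low, DMSO-plus-enzyme wells high control.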
ABHD5 PLIN5 PPI: inhibitors of human ABHD5-perilipin-5 interaction | inhibition, % at 4 µM | AID 602281 | hit rate 0.78% among 360,000 | Split G. princeps luciferase complementation, luminescence, 4 h | Q00G26+Q8WTS1;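 active means inhibition above the mean inhibition across every tested compound plus 3 SD, cut at about 22% in these data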;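 further: 0% = DMSO only wells and the 100% control is not disclosed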
Target sequence (Q00G26 whole entry, looked up): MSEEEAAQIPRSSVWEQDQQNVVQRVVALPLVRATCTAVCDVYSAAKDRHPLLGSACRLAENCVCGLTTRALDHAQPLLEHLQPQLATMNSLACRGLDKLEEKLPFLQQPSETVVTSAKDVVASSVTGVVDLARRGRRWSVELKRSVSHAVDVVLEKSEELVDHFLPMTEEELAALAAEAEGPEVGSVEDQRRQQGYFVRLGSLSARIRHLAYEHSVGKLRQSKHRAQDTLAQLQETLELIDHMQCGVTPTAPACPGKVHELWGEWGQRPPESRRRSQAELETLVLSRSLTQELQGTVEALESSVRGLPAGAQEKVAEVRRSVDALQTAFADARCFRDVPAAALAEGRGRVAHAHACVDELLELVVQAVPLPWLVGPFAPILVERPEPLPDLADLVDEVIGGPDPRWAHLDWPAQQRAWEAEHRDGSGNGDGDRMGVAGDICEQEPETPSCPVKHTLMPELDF
Target sequence (Q8WTS1 whole entry, looked up): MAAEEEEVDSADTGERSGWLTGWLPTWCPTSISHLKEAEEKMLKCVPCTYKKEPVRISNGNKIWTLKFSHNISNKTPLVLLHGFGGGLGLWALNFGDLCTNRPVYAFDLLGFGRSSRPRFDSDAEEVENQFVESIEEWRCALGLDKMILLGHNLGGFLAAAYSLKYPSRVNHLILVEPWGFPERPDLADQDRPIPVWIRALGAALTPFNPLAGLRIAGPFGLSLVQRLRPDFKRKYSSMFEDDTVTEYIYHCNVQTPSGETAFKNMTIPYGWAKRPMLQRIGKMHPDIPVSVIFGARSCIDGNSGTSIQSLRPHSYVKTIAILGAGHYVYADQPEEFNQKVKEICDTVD
GRK2 inh: human GRK2 inhibition via aptamer displacement; P25098; bead flow cytometry, FAM-aptamer displacement from GRK2; inhibition of aptamer binding, % at 10 µM; hit rate 0.59% among 330,000; AID 488847;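 active means inhibition of aptamer binding above 40%, roughly 3 SD of noise, on plates passing a quality check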;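 further: median bead fluorescence of bound FAM aptamer so fluorescent compounds give negative values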
Beta2AR agonist: human beta-2 adrenergic receptor agonism by FAP. hit rate 0.43% among 340,000. Am2.2-beta2AR cells, FAP receptor internalization, flow cytometry. AID 504454. response, % (test concentration not listed);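 active means response above a set limit, near 3 SD of response in nonfluorescent compounds, cut at about 42% in these data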
NadD block: inhibitors of Staphylococcus aureus NadD. AID 602399. inhibition, % at 20 µM. hit rate 0.78% among 360,000. purified NadD enzyme, colorimetric absorbance read-out; in the data active means inhibition above about 26%
NadD conf: NadD (S. aureus) inhibition, single concentration confirmation | inhibition, % at 20 µM | shares compounds with NadD block | hit rate 13% among 2,000 | purified S. aureus NadD, colorimetric enzyme assay; in the data active means inhibition mostly above about 42%, no sharp cut-off; inactive means mostly below about 42%
* marks the source's active call; other numbers are inactive results; . = not tested or not shown.

SMILES | SENP1 inh | ABHD5 PLIN5 PPI | GRK2 inh | Beta2AR agonist | NadD block | NadD conf
Cc1nnc(NC(=O)c2sc3nc(-c4cccs4)cc(C(F)(F)F)c3c2N)s1 | 0 | 0 | 4 | -18 | 30* | -3
CC(C)C[C@@H](CN1C(=O)C(=O)NC[C@@H]1CC(C)C)NC(=O)Cc1ccccc1 | 2 | 11 | 7 | -8 | -2 | .
COc1ccc(-n2nnnc2SCC(=O)Nc2cccc(O)c2)cc1 | 3 | 0 | 0 | -4 | -8 | .
O=C(C1=C(O)C(=O)N(c2nc3ccc(Cl)cc3s2)C1c1ccco1)c1ccco1 (stereo not drawn) | -51 | 13 | 13 | 8 | 56* | 51*
CCCn1nc(C(=O)Nc2ccc3nc(N4CCOCC4)sc3c2)ccc1=O | 0 | 8 | . | 9 | 0 | .
CN(C)c1ccc(C(CN)c2c[nH]c3ccccc23)cc1 (stereo not drawn) | 6 | 5 | 0 | 4 | 31* | 11
N#C/C(=C\c1coc2ccc(O)cc2c1=O)C(=O)Nc1nc2ccccc2s1 | -34 | 7 | 3 | -164 | 30* | 42
CCCCNS(=O)(=O)c1ccc2nc(-c3cccnc3)cc(C(=O)NCCCN(CC)CC)c2c1 | . | . | 0 | . | . | .
CCOC(=O)c1c(C)[nH]c(C(=O)OCC(=O)N(CC(C)C)C2CCS(=O)(=O)C2)c1C (stereo not drawn) | -1 | -1 | 0 | 5 | -2 | .
O=C(COC(=O)/C=C/c1ccc(OC(F)F)cc1)Nc1cccc(S(=O)(=O)N2CCOCC2)c1 | 2 | 0 | 0 | 2 | -3 | .
Cc1ccc(-c2cc(C(=O)Nc3ccc(S(=O)(=O)Nc4onc(C)c4C)cc3)c3ccccc3n2)cc1 | 0 | 5 | 0 | 0 | 31* | 66*
CSc1ccc(C2C(C#N)=C(N)Oc3c2ccc(=O)c2c(C)oc(C)c32)cc1 (stereo not drawn) | -17 | 5 | 2 | -26 | 58* | 25
COc1ccc(CNCC(O)(c2ccccc2)c2ccc(F)cc2)cc1 (stereo not drawn) | 0 | 5 | 0 | 3 | -5 | .
CN(c1ccccc1)c1ccc(/C=C(/CCC(=O)O)c2nc3ccccc3s2)cc1[N+](=O)[O-] | 7 | -2 | . | 4 | 43* | 38
Cc1noc(C)c1S(=O)(=O)N(C)C[C@@H]1OCc2cnnn2CCCC(=O)N([C@H](C)CO)C[C@@H]1C | 1 | -1 | . | . | 3 | .
Cc1cccc2sc(NNC(=O)c3ccc(S(=O)(=O)N4CC(C)CC(C)C4)cc3)nc12 (stereo not drawn) | 18 | 38* | 4 | 48* | 58* | 54*
COCCn1c(-c2ccc(-c3ccc([N+](=O)[O-])cc3Br)o2)nc2c1c(=O)[nH]c(=O)n2CC(C)C | -36 | 5 | 2 | -14 | 44* | 6
COc1ccc(/C=N\NC(=O)c2ccccc2F)cc1COc1ccc(F)cc1 | -1 | 4 | 1 | -1 | -3 | .
Cc1noc(C)c1NC(=O)Nc1ccc2c(c1)C(=O)N([C@H](C)CO)C[C@H](C)[C@@H](CN(C)S(=O)(=O)c1c(C)noc1C)O2 | 0 | 0 | 5 | 8 | 2 | .
COc1ccc(Cl)cc1NC(=O)CN1C(=O)NC2(CCCC2)C1=O | 1 | 5 | 0 | 0 | -7 | .
COc1ccc(-c2nc(NC(=O)C3=NN(c4cccc(C)c4)C(=O)CC3)sc2C)cc1 | -3 | -6 | 4 | 0 | 31* | 2
CCCCc1nc2ccccc2c(=O)n1NC(=O)c1c(O)c2c(n(CC(C)C)c1=O)CCCC2 | 0 | -1 | . | 5 | 33* | 14
Cc1ccc(Nc2nnc(C3C(=O)N(C)C4(C)CC3c3cc(Br)ccc3O4)s2)cc1 (stereo not drawn) | 3 | -5 | 0 | -5 | 28* | 4
Cc1ccc(CNC(=O)c2cc3c(=O)n4ccccc4nc3n(Cc3ccco3)c2=N)cc1 | -21 | 30* | 1 | 7 | 40* | 32
O=C(Cc1cn2ccsc2n1)Nc1nc2c(s1)CN(Cc1ccccc1)CC2 | -54 | 12 | 2 | 20 | 35* | 6
SMILES | SENP1 inh | ABHD5 PLIN5 PPI | GRK2 inh | Beta2AR agonist | NadD block | NadD conf
CC[C@H](C)Cc1cn([C@@H](CCCN=C(NC(=O)OC(C)(C)C)NC(=O)OC(C)(C)C)C(=O)NCCCCCCCCCCC(=O)N2CCN(C(=O)OC(C)(C)C)CC2)nn1 | -2 | 15 | 0 | 9 | 20 | .
O=C(CSc1nc2nn(-c3ccccc3)c(=O)c-2c2n1CCCCC2)Nc1ccccc1[N+](=O)[O-] | 2 | 1 | . | -2 | 18 | .
Cc1cc(-c2csc(NC(=O)c3ccc(C#N)cc3)n2)c(C)n1Cc1ccccc1 | 6 | -5 | 0 | 7 | 34* | 26
C=CCN(CC=C)c1ncnc2[nH]ncc12 | 0 | -3 | . | 1 | -4 | .
CC(C)(C)OC(=O)N1Cc2cc3ccccc3nc2C1 | 1 | 2 | . | . | -5 | .
CCOC(=O)c1cc2c(=O)n3cccc(C)c3nc2n(CCCOC)c1=NC(=O)c1cccnc1 | -22 | 4 | 0 | 6 | 1 | .
O=C(Nc1nc2c(s1)CN(Cc1ccccc1)CC2)c1cccc(S(=O)(=O)N2CCc3ccccc32)c1 | -18 | 8 | 0 | -15 | 34* | 14
Cc1cccc(N2CCN(C(=O)CCCCCn3c(=S)[nH]c4ccc(N5CCOCC5)cc4c3=O)CC2)c1C | -32 | -5 | 1 | 4 | 46* | 6
CCC1Oc2ccccc2N(CC(=O)NCC2CCCO2)C1=O (stereo not drawn) | 1 | -2 | 1 | 3 | 0 | .
Cc1ccc2nc(NNC(=O)c3ccc(S(=O)(=O)N4CCc5ccccc5C4)cc3)sc2c1 | 23 | 34* | 0 | 16 | 59* | 56*
O=C(N=Nc1c(O)[nH]c2ccc([N+](=O)[O-])cc12)c1cc(-c2ccccc2Cl)nc2ccccc12 | 6 | -2 | 0 | 1 | 19 | .
CCOc1ccc(C(=O)N/N=C/c2ccc(-c3ccc(S(=O)(=O)Nc4ncccn4)cc3)o2)cc1 | -23 | 0 | 0 | 6 | 33* | 53*
COc1ccc(/C=N/NC(=O)c2nn(-c3ccccc3)c(=O)c3c(N)scc23)cc1 | 6 | -42 | 0 | 4 | 51* | 17
CCc1ccc(NC(=O)CCS(=O)(=O)c2ccc3c(c2)CCN3C(C)=O)cc1 | -1 | -5 | 0 | -16 | 2 | .
COc1cc(OC)cc(C(=O)N/N=C/c2ccc(OC)c(COc3ccc4ccccc4c3)c2)c1 | -5 | 17 | 0 | 2 | 40* | 11
CC(C)Cn1c(=O)c(C(=O)Nc2ccccc2S(N)(=O)=O)c(O)c2ccccc21 | 1 | 1 | 1 | 0 | 33* | 65*
Cc1cc[n+](CC(=O)c2ccc(NC(=O)c3ccccc3)cc2)c2ccccc12 | 12 | 6 | 0 | -6 | 37* | -16
CC(C)C[C@@H](CN1CCCC1CN1C(=S)NC[C@@H]1Cc1ccccc1)N1C[C@H](Cc2ccc(O)cc2)N(CCc2ccccc2)C1=S (stereo partly drawn) | 0 | 4 | . | . | 45* | 12
CC1(C)Cc2nc3sc4c(N(CCO)CCO)ncnc4c3cc2CO1 | 1 | -1 | 6 | -9 | -1 | .
